According to ChEMBL document CHEMBL2062460, “Disubstituted thiourea derivatives and their activity on CNS: synthesis and biological evaluation” (Eur J Med Chem, 2012):
Values after ≈ are worked out from the molar mass of the structure shown. Active and inactive are the calls of the source. The rule behind the calls is not given here.

How the values were obtained:
Bacillus cereus [1] = assay: Antibacterial activity against Bacillus cereus ATCC 11778 after 18 hrs by twofold serial agar dilution technique; assay type: functional; conditions: ATCC 11778, 18 h
Staphylococcus aureus [2] = assay: Antibacterial activity against Staphylococcus aureus ATCC 25923 at 400 ug/disc after 18 hrs by disc diffusion method; assay type: functional; conditions: ATCC 25923, 18 h, read-out: DIZ
In short: (§1)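 Disc diffusion per CLSI on Mueller–Hinton II agar; 9 mm paper discs loaded from methanol or DMSO solutions to 400 µg per disc, dried; growth inhibition zone diameter read after 18 h at 35 °C.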

Staphylococcus aureus [3] = assay: Antibacterial activity against methicillin-resistant Staphylococcus aureus clinical isolate 357/09 after 18 hrs by twofold serial agar dilution technique; assay type: functional; conditions: clinical isolate 357/09, 18 h
In short: (§2)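 Clinical isolates came from patients in Warsaw Medical University Hospitals and were classed as methicillin-susceptible or -resistant. MIC was determined by twofold serial agar dilution on Mueller–Hinton II agar (CLSI), 3.125–400 µg/mL in agar, with compounds in methanol or DMSO. Inoculum was 10^4 CFU/mL and plates were read after 18 h at 35 °C.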

Staphylococcus aureus [4] = assay: Antibacterial activity against methicillin-susceptible Staphylococcus aureus clinical isolate 267/08 after 18 hrs by twofold serial agar dilution technique; assay type: functional; conditions: clinical isolate 267/08, 18 h; in short: as §2
Staphylococcus aureus [5] = assay: Antibacterial activity against methicillin-resistant Staphylococcus aureus clinical isolate 329/08 after 18 hrs by twofold serial agar dilution technique; assay type: functional; conditions: clinical isolate 329/08, 18 h; in short: as §2
Enterococcus hirae [6] = assay: Antibacterial activity against Enterococcus hirae ATCC 10541 at 400 ug/disc after 18 hrs by disc diffusion method; assay type: functional; in short: as §1
Staphylococcus aureus [7] = assay: Antibacterial activity against methicillin-resistant Staphylococcus aureus clinical isolate 356/09 after 18 hrs by twofold serial agar dilution technique; assay type: functional; conditions: clinical isolate 356/09, 18 h; in short: as §2
Bacillus subtilis [8] = assay: Antibacterial activity against Bacillus subtilis ATCC 6633 after 18 hrs by twofold serial agar dilution technique; assay type: functional; conditions: ATCC 6633, 18 h
Staphylococcus aureus [9] = assay: Antibacterial activity against Staphylococcus aureus ATCC 29213 at 400 ug/disc after 18 hrs by disc diffusion method; assay type: functional; conditions: ATCC 29213, 18 h, read-out: DIZ; in short: as §1
Staphylococcus aureus [10] = assay: Antibacterial activity against Staphylococcus aureus ATCC 6538 after 18 hrs by twofold serial agar dilution technique; assay type: functional; conditions: ATCC 6538, 18 h
In short: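 Twofold serial agar dilution on Mueller–Hinton II agar, following CLSI guidelines. Compounds were dissolved in methanol or DMSO and tested at final agar concentrations of 3.125–400 µg/mL. Final inoculum was 10^4 CFU/mL.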

Staphylococcus aureus [11] = assay: Antibacterial activity against methicillin-susceptible Staphylococcus aureus clinical isolate 338/08 after 18 hrs by twofold serial agar dilution technique; assay type: functional; conditions: clinical isolate 338/08, 18 h; in short: as §2
Staphylococcus aureus [12] = assay: Antibacterial activity against methicillin-resistant Staphylococcus aureus clinical isolate 275/08 after 18 hrs by twofold serial agar dilution technique; assay type: functional; conditions: clinical isolate 275/08, 18 h; in short: as §2
Staphylococcus aureus [13] = assay: Antibacterial activity against methicillin-resistant Staphylococcus aureus clinical isolate 307/08 after 18 hrs by twofold serial agar dilution technique; assay type: functional; conditions: clinical isolate 307/08, 18 h; in short: as §2
Staphylococcus aureus [14] = assay: Antibacterial activity against methicillin-susceptible Staphylococcus aureus clinical isolate 269/08 after 18 hrs by twofold serial agar dilution technique; assay type: functional; conditions: clinical isolate 269/08, 18 h; in short: as §2
Escherichia coli = assay: Antibacterial activity against Escherichia coli ATCC 10538 at 400 ug/disc after 18 hrs by disc diffusion method; assay type: functional, organism-based; in short: as §1
Micrococcus luteus [15] = assay: Antibacterial activity against Micrococcus luteus ATCC 10240 after 18 hrs by twofold serial agar dilution technique; assay type: functional; conditions: ATCC 10240, 18 h
Bacillus subtilis [16] = assay: Antibacterial activity against Bacillus subtilis ATCC 6633 at 400 ug/disc after 18 hrs by disc diffusion method; assay type: functional; conditions: ATCC 6633, 18 h, read-out: DIZ; in short: as §1
Staphylococcus aureus [17] = assay: Antibacterial activity against methicillin-resistant Staphylococcus aureus clinical isolate 376/09 after 18 hrs by twofold serial agar dilution technique; assay type: functional; conditions: clinical isolate 376/09, 18 h; in short: as §2
Staphylococcus aureus [18] = assay: Antibacterial activity against methicillin-resistant Staphylococcus aureus clinical isolate 309/08 after 18 hrs by twofold serial agar dilution technique; assay type: functional; conditions: clinical isolate 309/08, 18 h; in short: as §2
Micrococcus luteus [19] = assay: Antibacterial activity against Micrococcus luteus ATCC 9341 at 400 ug/disc after 18 hrs by disc diffusion method; assay type: functional; conditions: ATCC 9341, 18 h, read-out: DIZ; in short: as §1
Pseudomonas aeruginosa [20] = assay: Antibacterial activity against Pseudomonas aeruginosa ATCC 15442 at 400 ug/disc after 18 hrs by disc diffusion method; assay type: functional, organism-based; in short: as §1
Staphylococcus aureus [21] = assay: Antibacterial activity against methicillin-susceptible Staphylococcus aureus clinical isolate 339/09 after 18 hrs by twofold serial agar dilution technique; assay type: functional; conditions: clinical isolate 339/09, 18 h; in short: as §2
[22] = test system: Staphylococcus epidermidis; assay: Antibacterial activity against Staphylococcus epidermidis ATCC 12228 at 400 ug/disc after 18 hrs by disc diffusion method; assay type: functional; conditions: ATCC 12228, 18 h, read-out: DIZ; in short: as §1
Pseudomonas aeruginosa [23] = assay: Antibacterial activity against Pseudomonas aeruginosa NCTC 6749 at 400 ug/disc after 18 hrs by disc diffusion method; assay type: functional, organism-based; in short: as §1
Staphylococcus aureus [24] = assay: Antibacterial activity against methicillin-susceptible Staphylococcus aureus clinical isolate 372/09 after 18 hrs by twofold serial agar dilution technique; assay type: functional; conditions: clinical isolate 372/09, 18 h; in short: as §2
Enterococcus hirae [25] = assay: Antibacterial activity against Enterococcus hirae ATCC 10541 after 18 hrs by twofold serial agar dilution technique; assay type: functional; conditions: ATCC 10541, 18 h
Staphylococcus aureus [26] = assay: Antibacterial activity against Staphylococcus aureus ATCC 6538 at 400 ug/disc after 18 hrs by disc diffusion method; assay type: functional; conditions: ATCC 6538, 18 h, read-out: DIZ; in short: as §1
Staphylococcus aureus [27] = assay: Antibacterial activity against methicillin-susceptible Staphylococcus aureus clinical isolate 367/09 after 18 hrs by twofold serial agar dilution technique; assay type: functional; conditions: clinical isolate 367/09, 18 h; in short: as §2
Bacillus cereus [28] = assay: Antibacterial activity against Bacillus cereus ATCC 11778 at 400 ug/disc after 18 hrs by disc diffusion method; assay type: functional; conditions: ATCC 11778, 18 h, read-out: DIZ; in short: as §1
Staphylococcus aureus [29] = assay: Antibacterial activity against methicillin-susceptible Staphylococcus aureus clinical isolate 369/09 after 18 hrs by twofold serial agar dilution technique; assay type: functional; conditions: clinical isolate 369/09, 18 h; in short: as §2

Row | Compound | MIC (Bacillus cereus [1]) [µg/mL] | zone of inhibition at 400 µg/disc (Staphylococcus aureus [2]) [mm] | MIC (Staphylococcus aureus [3]) [µg/mL] | MIC (Staphylococcus aureus [4]) [µg/mL] | MIC (Staphylococcus aureus [5]) [µg/mL] | MIC (Staphylococcus aureus [7]) [µg/mL] | MIC (Bacillus subtilis [8]) [µg/mL] | zone of inhibition at 400 µg/disc (Staphylococcus aureus [9]) [mm] | MIC (Staphylococcus aureus [10]) [µg/mL] | MIC (Staphylococcus aureus [11]) [µg/mL] | MIC (Staphylococcus aureus [12]) [µg/mL] | MIC (Staphylococcus aureus [13]) [µg/mL] | MIC (Staphylococcus aureus [14]) [µg/mL] | diameter of the inhibition zone (DIZ) (Escherichia coli) | MIC (Micrococcus luteus [15]) [µg/mL] | zone of inhibition at 400 µg/disc (Bacillus subtilis [16]) [mm] | MIC (Staphylococcus aureus [17]) [µg/mL] | MIC (Staphylococcus aureus [18]) [µg/mL] | zone of inhibition at 400 µg/disc (Micrococcus luteus [19]) [mm] | diameter of the inhibition zone (DIZ) (Pseudomonas aeruginosa [20]) | other results
1 | Fc1ccccc1NC(=S)Nc1nc[nH]n1 | 100 (≈ 421 µM) | 19 | > 400 | > 400 | > 400 | > 400 | 100 (≈ 421 µM) | 12 | 200 (≈ 843 µM) | > 400 | > 400 | > 400 | > 400 | inactive | 100 (≈ 421 µM) | 20 | > 400 | > 400 | 24 | inactive | diameter of the inhibition zone (DIZ) (Enterococcus hirae [6]): inactive; MIC (Staphylococcus aureus [21]): > 400 µg/mL; zone of inhibition at 400 µg/disc [22]: 11 mm; diameter of the inhibition zone (DIZ) (Pseudomonas aeruginosa [23]): inactive; MIC (Staphylococcus aureus [24]): > 400 µg/mL; MIC (Enterococcus hirae [25]): 400 µg/mL (≈ 1690 µM); zone of inhibition at 400 µg/disc (Staphylococcus aureus [26]): 12 mm; MIC (Staphylococcus aureus [27]): > 400 µg/mL; zone of inhibition at 400 µg/disc (Bacillus cereus [28]): 11 mm; MIC (Staphylococcus aureus [29]): > 400 µg/mL
2 | Fc1cccc(NC(=S)Nc2nc[nH]n2)c1 | 50 (≈ 211 µM) | 34 | 25 (≈ 105 µM) | 25 (≈ 105 µM) | 12.5 (≈ 52.7 µM) | 12.5 (≈ 52.7 µM) | 50 (≈ 211 µM) | 18 | 100 (≈ 421 µM) | 24 (≈ 101 µM) | 25 (≈ 105 µM) | 12.5 (≈ 52.7 µM) | 12.5 (≈ 52.7 µM) | inactive | 50 (≈ 211 µM) | 32 | 25 (≈ 105 µM) | 12.5 (≈ 52.7 µM) | 36 | inactive | zone of inhibition at 400 µg/disc (Enterococcus hirae [6]; ATCC 10541, 18 h, read-out: DIZ): 16 mm; MIC (Staphylococcus aureus [21]): 12.5 µg/mL (≈ 52.7 µM); zone of inhibition at 400 µg/disc [22]: 22 mm; diameter of the inhibition zone (DIZ) (Pseudomonas aeruginosa [23]): inactive; MIC (Staphylococcus aureus [24]): 25 µg/mL (≈ 105 µM); MIC (Enterococcus hirae [25]): 400 µg/mL (≈ 1690 µM); zone of inhibition at 400 µg/disc (Staphylococcus aureus [26]): 15 mm; MIC (Staphylococcus aureus [27]): 12.5 µg/mL (≈ 52.7 µM); zone of inhibition at 400 µg/disc (Bacillus cereus [28]): 14 mm; MIC (Staphylococcus aureus [29]): 12.5 µg/mL (≈ 52.7 µM)
